What was measured:
[1] = biological target: T1, CYP2C9 (Homo sapiens, UniProt P11712); assay: Time dependent irreversible inhibition of CYP2C9 in human liver microsomes at 10 uM preincubated with compound followed by NADPH addition by LC-MS/MS analysis; assay type: ADME; conditions: liver microsomes
Procedure, shortened: (§1)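 HLM (0.2 mg/ml) with 10 µM compound were preincubated 0, 5, 10 or 20 min at 37°C with 1 mM NADPH or PBS. Substrate cocktail (halved concentrations) plus NADPH was then added for 10 min. Metabolites were measured by LC-MS/MS. Kobs is the slope of relative activity versus preincubation time.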

[2] = tested on: NCI-H1993; assay: Growth inhibition of human NCI-H1993 cells after 72 hrs by CCK-8 assay; assay type: functional, cell-based; conditions: Homo sapiens, NCI-H1993, 72 h
[3] = tested on: SNU-5; assay: Growth inhibition of human SNU5 cells after 72 hrs by CCK-8 assay; assay type: functional, cell-based; conditions: Homo sapiens, SNU-5, 72 h
[4] = Intrinsic clearance in human liver microsomes assessed per mg protein at 1 uM preincubated for 5 mins followed by NADPH addition measured after 5 to 30 mins by LC-MS/MS analysis; assay type: ADME, microsome; conditions: read-out: CLH
Procedure, shortened: (§2)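 Microsomes (0.5 mg/ml) with 1 µM compound were preincubated 5 min at 37°C in 100 mM phosphate buffer pH 7.4, then started with 1 mM NADPH. Samples were taken at 0, 5, 10 and 30 min, quenched with acetonitrile/tinidazole and run by LC-MS/MS. CLint = k / microsomal protein concentration. Midazolam was the positive control.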

[5] = Intrinsic clearance in rat liver microsomes assessed per mg protein at 1 uM preincubated for 5 mins followed by NADPH addition measured after 5 to 30 mins by LC-MS/MS analysis; assay type: ADME, microsome; conditions: read-out: CLH; procedure, shortened: as §2
[6] = Drug recovery in human liver microsomes at 1 uM measured after 30 mins by LC-MS/MS analysis; assay type: ADME, microsome; conditions: liver microsomes, read-out: Drug recovery
Procedure, shortened: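 Liver microsomes (0.5 mg/ml) were incubated with 1 µM compound at 37°C in 100 mM phosphate buffer pH 7.4 without NADPH for 30 min. Reactions were quenched with acetonitrile/tinidazole internal standard and analysed by LC-MS/MS. Recovery (%) was taken from the compound/internal standard peak area ratio.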

[7] = Drug recovery in rat liver microsomes at 1 uM measured after 30 mins by LC-MS/MS analysis; assay type: ADME, microsome; conditions: liver microsomes, read-out: Drug recovery
[8] = biological target: T2, Cytochrome P450 3A4 (Homo sapiens, UniProt P08684); assay: (§3) Reversible inhibition of CYP3A4 in human liver microsomes at 10 uM after 20 mins in presence of NADPH by LC-MS/MS analysis; assay type: ADME; conditions: microsomes, 20 min, 10 µM
[9] = biological target: T3, CYP2C19 (Homo sapiens, UniProt P33261); assay: Time dependent irreversible inhibition of CYP2C19 in human liver microsomes at 10 uM preincubated with compound followed by NADPH addition by LC-MS/MS analysis; assay type: ADME; procedure, shortened: as §1
[10] = biological target: T4, CYP3A4 (Homo sapiens, UniProt P08684); assay: (§4) Time dependent irreversible inhibition of CYP3A4 in human liver microsomes at 10 uM preincubated with compound followed by NADPH addition by LC-MS/MS analysis; assay type: ADME; conditions: liver microsomes; procedure, shortened: as §1
[11] = biological target: T5, CYP2D6 (Homo sapiens, UniProt P10635); assay: Time dependent irreversible inhibition of CYP2D6 in human liver microsomes at 10 uM preincubated with compound followed by NADPH addition by LC-MS/MS analysis; assay type: ADME; conditions: liver microsomes; procedure, shortened: as §1
[12] = biological target: T6, CYP1A2 (Homo sapiens, UniProt P05177); assay: Time dependent irreversible inhibition of CYP1A2 in human liver microsomes at 10 uM preincubated with compound followed by NADPH addition by LC-MS/MS analysis; assay type: ADME; conditions: liver microsomes; procedure, shortened: as §1
T6 sequence (P05177 whole entry): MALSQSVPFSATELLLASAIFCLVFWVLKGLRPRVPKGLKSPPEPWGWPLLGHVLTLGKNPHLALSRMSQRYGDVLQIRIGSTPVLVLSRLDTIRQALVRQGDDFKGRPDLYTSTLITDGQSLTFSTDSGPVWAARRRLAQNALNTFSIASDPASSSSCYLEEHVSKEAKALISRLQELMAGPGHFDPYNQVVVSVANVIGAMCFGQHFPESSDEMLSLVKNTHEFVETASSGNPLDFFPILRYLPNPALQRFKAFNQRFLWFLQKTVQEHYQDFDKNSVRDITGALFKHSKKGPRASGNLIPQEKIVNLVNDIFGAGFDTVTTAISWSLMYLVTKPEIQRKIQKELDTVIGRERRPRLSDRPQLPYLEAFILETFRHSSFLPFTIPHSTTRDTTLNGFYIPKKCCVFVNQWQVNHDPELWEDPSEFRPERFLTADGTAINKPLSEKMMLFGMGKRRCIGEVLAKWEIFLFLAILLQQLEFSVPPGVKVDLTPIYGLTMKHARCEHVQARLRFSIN

[13] = Drug recovery in monkey liver microsomes at 1 uM measured after 30 mins by LC-MS/MS analysis
[14] = Intrinsic clearance in monkey liver microsomes assessed per mg protein at 1 uM preincubated for 5 mins followed by NADPH addition measured after 5 to 30 mins by LC-MS/MS analysis; conditions: for microsomal CLint at 1 µM: liver microsomes, read-out: CLH
[15] = biological target: Cytochrome P450 2C19 (Homo sapiens, UniProt P33261); assay: (§5) Reversible inhibition of CYP2C19 in human liver microsomes at 10 uM after 20 mins in presence of NADPH by LC-MS/MS analysis; assay type: ADME; conditions: microsomes, 20 min, 10 µM
[16] = biological target: Cytochrome P450 2C9 (Homo sapiens, UniProt P11712); assay: (§6) Reversible inhibition of CYP2C9 in human liver microsomes at 10 uM after 20 mins by in presence of NADPH LC-MS/MS analysis; assay type: ADME; conditions: microsomes, 20 min, 10 µM
[17] = biological target: Hepatocyte growth factor receptor (Homo sapiens, UniProt P08581); assay: Inhibition of c-MET (unknown origin) using TK substrate-biotin peptide as substrate preincubated for 5 to 10 mins followed by ATP addition measured after 30 mins by HTRF assay
[18] = biological target: T3, CYP2C19; assay: as §5; assay type: ADME; conditions: liver microsomes
[19] = biological target: T1, CYP2C9; assay: as §6; assay type: ADME; conditions: liver microsomes
[20] = biological target: T4, CYP3A4; assay: as §3; assay type: ADME; conditions: liver microsomes
[21] = biological target: T5, CYP2D6; assay: Reversible inhibition of CYP2D6 in human liver microsomes at 10 uM after 20 mins in presence of NADPH by LC-MS/MS analysis; assay type: ADME; conditions: liver microsomes
[22] = biological target: T6, CYP1A2; assay: Reversible inhibition of CYP1A2 in human liver microsomes at 10 uM after 20 mins in presence of NADPH by LC-MS/MS analysis; assay type: ADME
[23] = biological target: T2, Cytochrome P450 3A4; assay: as §4; assay type: ADME; conditions: microsomes, 10 µM; procedure, shortened: as §1

T3 sequence (P33261 whole entry): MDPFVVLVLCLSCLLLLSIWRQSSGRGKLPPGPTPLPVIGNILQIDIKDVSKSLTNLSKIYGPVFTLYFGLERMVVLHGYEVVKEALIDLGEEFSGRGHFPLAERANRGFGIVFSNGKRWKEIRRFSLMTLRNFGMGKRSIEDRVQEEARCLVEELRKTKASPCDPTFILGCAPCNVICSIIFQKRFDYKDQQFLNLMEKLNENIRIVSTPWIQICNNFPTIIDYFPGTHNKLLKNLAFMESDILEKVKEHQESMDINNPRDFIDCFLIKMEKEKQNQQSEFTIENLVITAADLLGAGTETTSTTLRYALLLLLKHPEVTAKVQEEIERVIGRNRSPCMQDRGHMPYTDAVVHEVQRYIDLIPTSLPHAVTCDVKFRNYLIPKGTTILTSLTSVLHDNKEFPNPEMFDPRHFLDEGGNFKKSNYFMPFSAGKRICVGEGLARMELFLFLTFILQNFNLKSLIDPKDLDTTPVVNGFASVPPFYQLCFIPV
Cytochrome P450 2C19, sequence (P33261 whole entry): as above
T5 sequence (P10635 whole entry): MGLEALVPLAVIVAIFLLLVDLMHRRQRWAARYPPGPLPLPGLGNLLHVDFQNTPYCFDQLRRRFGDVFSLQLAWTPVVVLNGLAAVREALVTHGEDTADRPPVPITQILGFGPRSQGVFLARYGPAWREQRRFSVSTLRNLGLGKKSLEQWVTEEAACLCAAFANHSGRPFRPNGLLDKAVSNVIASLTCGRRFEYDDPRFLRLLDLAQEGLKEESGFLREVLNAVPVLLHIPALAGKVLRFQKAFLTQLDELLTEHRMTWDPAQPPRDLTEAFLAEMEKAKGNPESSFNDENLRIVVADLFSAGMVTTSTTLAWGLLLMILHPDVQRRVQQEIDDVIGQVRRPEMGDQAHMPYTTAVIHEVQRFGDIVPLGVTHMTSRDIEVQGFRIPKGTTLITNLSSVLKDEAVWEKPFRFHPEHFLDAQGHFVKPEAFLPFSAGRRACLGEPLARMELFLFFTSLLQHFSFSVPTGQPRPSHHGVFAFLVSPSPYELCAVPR
T4 sequence (P08684 whole entry): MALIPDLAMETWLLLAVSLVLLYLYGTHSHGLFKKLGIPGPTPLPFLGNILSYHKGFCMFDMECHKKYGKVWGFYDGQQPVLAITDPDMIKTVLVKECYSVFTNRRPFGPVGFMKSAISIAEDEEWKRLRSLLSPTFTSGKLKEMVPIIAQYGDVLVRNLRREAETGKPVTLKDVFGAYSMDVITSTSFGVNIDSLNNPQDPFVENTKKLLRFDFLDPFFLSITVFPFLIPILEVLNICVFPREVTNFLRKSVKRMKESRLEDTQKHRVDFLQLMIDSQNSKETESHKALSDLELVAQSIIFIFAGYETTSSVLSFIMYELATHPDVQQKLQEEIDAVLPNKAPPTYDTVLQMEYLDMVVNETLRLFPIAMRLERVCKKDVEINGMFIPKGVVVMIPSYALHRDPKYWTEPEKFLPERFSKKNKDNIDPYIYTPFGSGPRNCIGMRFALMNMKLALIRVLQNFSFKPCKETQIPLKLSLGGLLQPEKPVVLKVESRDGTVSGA
T2 sequence (P08684 whole entry): as above
T1 sequence (P11712 whole entry): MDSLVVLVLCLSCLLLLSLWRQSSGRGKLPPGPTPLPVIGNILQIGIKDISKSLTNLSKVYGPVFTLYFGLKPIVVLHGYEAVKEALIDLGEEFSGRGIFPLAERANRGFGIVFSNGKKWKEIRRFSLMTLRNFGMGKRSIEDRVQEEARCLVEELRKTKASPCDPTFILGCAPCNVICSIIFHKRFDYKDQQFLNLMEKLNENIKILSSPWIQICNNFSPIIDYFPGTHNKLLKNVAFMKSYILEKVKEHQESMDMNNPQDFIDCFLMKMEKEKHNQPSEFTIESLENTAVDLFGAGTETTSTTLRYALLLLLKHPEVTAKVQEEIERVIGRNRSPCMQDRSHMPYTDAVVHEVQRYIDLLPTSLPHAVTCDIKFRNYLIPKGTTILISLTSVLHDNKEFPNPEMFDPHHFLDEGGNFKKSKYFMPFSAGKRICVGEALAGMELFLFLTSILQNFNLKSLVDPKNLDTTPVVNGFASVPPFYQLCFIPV
Cytochrome P450 2C9, sequence (P11712 whole entry): as above
Hepatocyte growth factor receptor, sequence (P08581 whole entry): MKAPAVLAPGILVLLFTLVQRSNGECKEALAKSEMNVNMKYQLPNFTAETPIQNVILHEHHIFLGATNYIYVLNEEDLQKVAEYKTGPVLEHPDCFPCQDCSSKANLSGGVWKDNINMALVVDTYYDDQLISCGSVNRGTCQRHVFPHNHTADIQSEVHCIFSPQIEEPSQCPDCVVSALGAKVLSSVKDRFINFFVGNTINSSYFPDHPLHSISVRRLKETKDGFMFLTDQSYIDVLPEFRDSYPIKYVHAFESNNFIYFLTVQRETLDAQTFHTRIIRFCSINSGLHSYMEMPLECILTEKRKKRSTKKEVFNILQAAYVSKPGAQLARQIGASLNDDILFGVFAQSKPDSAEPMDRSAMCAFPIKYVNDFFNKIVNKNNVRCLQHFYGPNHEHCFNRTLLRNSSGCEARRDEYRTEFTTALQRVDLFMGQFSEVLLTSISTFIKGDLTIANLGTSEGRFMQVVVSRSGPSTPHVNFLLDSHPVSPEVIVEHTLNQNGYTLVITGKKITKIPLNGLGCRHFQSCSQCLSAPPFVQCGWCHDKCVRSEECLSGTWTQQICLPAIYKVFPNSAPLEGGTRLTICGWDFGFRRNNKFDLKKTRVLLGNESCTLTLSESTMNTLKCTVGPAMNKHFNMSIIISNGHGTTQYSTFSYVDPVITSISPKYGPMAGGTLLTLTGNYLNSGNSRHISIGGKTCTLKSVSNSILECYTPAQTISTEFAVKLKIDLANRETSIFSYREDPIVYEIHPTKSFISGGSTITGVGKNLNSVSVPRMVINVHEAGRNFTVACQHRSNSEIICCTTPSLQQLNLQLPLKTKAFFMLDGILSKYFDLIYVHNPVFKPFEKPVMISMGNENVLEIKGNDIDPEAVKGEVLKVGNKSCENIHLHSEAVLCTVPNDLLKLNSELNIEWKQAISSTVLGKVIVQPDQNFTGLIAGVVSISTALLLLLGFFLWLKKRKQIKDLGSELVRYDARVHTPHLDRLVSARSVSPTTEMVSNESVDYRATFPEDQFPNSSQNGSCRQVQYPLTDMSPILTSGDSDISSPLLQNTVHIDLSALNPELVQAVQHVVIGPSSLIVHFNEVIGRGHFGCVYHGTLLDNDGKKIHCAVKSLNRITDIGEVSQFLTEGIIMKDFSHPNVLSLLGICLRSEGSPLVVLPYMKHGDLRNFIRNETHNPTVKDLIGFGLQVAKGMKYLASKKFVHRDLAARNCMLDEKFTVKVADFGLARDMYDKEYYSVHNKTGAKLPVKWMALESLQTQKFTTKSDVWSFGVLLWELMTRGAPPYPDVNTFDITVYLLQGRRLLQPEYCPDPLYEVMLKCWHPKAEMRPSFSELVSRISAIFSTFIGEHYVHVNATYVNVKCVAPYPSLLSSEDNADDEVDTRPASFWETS

SMILES	inhibition at 10 µM [1] [%]	IC50 [2] [nM]	IC50 [3] [nM]	microsomal CLint at 1 µM [4] [µL/min/mg]	microsomal CLint at 1 µM [5] [µL/min/mg]	remaining at 0.5 h, 1 µM [6] [%]	remaining at 0.5 h, 1 µM [7] [%]	inhibition at 10 µM [9] [%]	inhibition at 10 µM [10] [%]	inhibition at 10 µM [11] [%]	inhibition at 10 µM [12] [%]	remaining at 0.5 h, 1 µM [13] [%]	microsomal CLint at 1 µM [14] [µL/min/mg]	other results
CC(c1c(F)cc2ncc(-c3ccc(F)cc3)cc2c1F)n1nnc2ncc(-c3ccncc3)nc21 (stereo unspecified)		3.5	7.2											
C[C@@H](c1cc2cccnc2cc1F)n1cnc2ncc(-c3cnn(C)c3)nc21				8	49	92	79					1		CLH ([14]; microsomes, 1 µM): Nd(Unstable)
CC(c1cc2cc(-c3cnn(C)c3)cnc2cc1F)n1nnc2ncc(-c3ccncc3)nc21 (stereo unspecified)	< 50	3.2	2.5	4	55	113	106	< 50	< 50	< 50	< 50	103	49	inhibition (INH) [15]: Active; inhibition (INH) [16]: Active; inhibition (INH) [8]: Active
CC(c1ccc2ncc(-c3ccc(F)cc3)cc2c1)n1nnc2ncc(-c3ccncc3)nc21 (stereo unspecified)		8.7	7	14	56	105	91					97	65	
CC(c1cc2cc(-c3ccc(F)cc3)cnc2cc1F)n1nnc2ncc(-c3ccncc3)nc21 (stereo unspecified)		3.6	6.8											
CC(c1ccc2nc(-c3cnn(C)c3)ccc2c1)n1nnc2ncc(-c3ccc(N)cc3)nc21 (stereo unspecified)														IC50 [17]: > 100 nM
CC(c1ccc2nc(-c3cnn(C)c3)ccc2c1)n1nnc2ncc(-c3cnn(C)c3)nc21 (stereo unspecified)														IC50 [17]: > 100 nM
CC(c1ccc2ncc(-c3ccc(F)cc3)cc2c1)n1nnc2ncc(-c3cnn(C)c3)nc21 (stereo unspecified)		1.2	2.2	16	28	105	97					109	112	
CNC(=O)c1ccc(-c2cnc3nnn(C(C)c4ccc5ncc(-c6ccc(F)cc6)cc5c4)c3n2)cc1F (stereo unspecified)		4.2	3.7	15	57	104	97					93	119	
CC(c1c(F)cc2ncc(-c3ccc(F)cc3)cc2c1F)n1nnc2ncc(-c3cnn(C)c3)nc21 (stereo unspecified)		2.6	2.2											

More lines, main results first:

inhibition at 10 µM [1] [%]	IC50 [2] [nM]	IC50 [3] [nM]	microsomal CLint at 1 µM [4] [µL/min/mg]	microsomal CLint at 1 µM [5] [µL/min/mg]	remaining at 0.5 h, 1 µM [6] [%]	remaining at 0.5 h, 1 µM [7] [%]	inhibition at 10 µM [9] [%]	inhibition at 10 µM [10] [%]	inhibition at 10 µM [11] [%]	inhibition at 10 µM [12] [%]	remaining at 0.5 h, 1 µM [13] [%]	microsomal CLint at 1 µM [14] [µL/min/mg]	SMILES	other results
< 50	0.9	1.2	22	61	104	94	< 50	< 50	< 50	< 50	90	78	CC(c1ccc2ncc(-c3cnn(C)c3)cc2c1)n1nnc2ncc(-c3ccncc3)nc21 (stereo unspecified)	inhibition (INH) [8]: Active
< 50	0.2	1.8		6	105	104	< 50	< 50	< 50	< 50	108	16	CC(c1ccc2ncc(-c3cnn(C)c3)cc2c1)n1nnc2ncc(-c3cnn(CCO)c3)nc21 (stereo unspecified)	inhibition (INH) [15]: Active; inhibition (INH) [16]: Active
< 50	0.8	1.3	8	20	98	97	< 50	< 50	< 50	< 50	102	43	CC(c1c(F)cc2ncc(-c3cnn(C)c3)cc2c1F)n1nnc2ncc(-c3cnn(CCO)c3)nc21 (stereo unspecified)	inhibition (INH) [15]: Active; inhibition (INH) [16]: Active
< 50		0.9	5	48	92	95	< 50	< 50	< 50	< 50	95	187	CNC(=O)c1ccc(-c2cnc3nnn(C(C)c4c(F)cc5ncc(-c6cnn(C)c6)cc5c4F)c3n2)cc1F (stereo unspecified)	inhibition (INH) [15]: Active; inhibition (INH) [16]: Active
< 50	0.5	0.6	1	5	115	114	< 50	< 50	< 50	< 50	97	16	CNC(=O)c1ccc(-c2cnc3nnn(C(C)c4ccc5ncc(-c6cnn(C)c6)cc5c4)c3n2)cc1F (stereo unspecified)	inhibition (INH) [8]: Active
< 50	1.1	0.6	5	12	116	111	< 50	< 50	< 50	< 50	69	24	CNC(=O)c1ccc(-c2cnc3nnn(C(C)c4cc5cc(-c6cnn(C)c6)cnc5cc4F)c3n2)cc1F (stereo unspecified)	inhibition at 20 min, 10 µM [18]: < 50%; inhibition at 20 min, 10 µM [19]: < 50%; inhibition at 20 min, 10 µM [20]: < 50%; inhibition at 20 min, 10 µM [21]: < 50%; inhibition at 20 min, 10 µM [22]: < 50%
	4.1	2											CC(c1cc2cc(-c3ccc(F)cc3)cnc2cc1F)n1nnc2ncc(-c3cnn(C)c3)nc21 (stereo unspecified)	
	0.8	1.3	17	22	91	94					75	86	CC(c1c(F)cc2ncc(-c3cnn(C)c3)cc2c1F)n1nnc2ncc(-c3cnn(C)c3)nc21 (stereo unspecified)	inhibition (INH) [15]: Active; inhibition (INH) [16]: Active; TDI [23]: Active

From ChEMBL document CHEMBL4020721 (Eur J Med Chem, 2017)
